Data reported in ChEMBL document CHEMBL1121490, “10-Piperazinyl-4H-theino[3,2-b][1,5]- and -[3,4-b][1,5]benzodiazepines as potential neuroleptics” (J Med Chem, 1980).

Columns and labels:
[1] = (§1) Lethal dose in mice after perorla administration; type: toxicity, organism-based; conditions: mouse, in vivo, po
Outline: (§2)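 CFW albino mice (19–21 g), groups of three, given oral doses up to 800 mg/kg as solution or suspension. Mortality and gross behavioural changes observed over 48 h; LD50 approximated from the outcome.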

Rattus norvegicus [2] = assay: compound was evaluated for its ability to produce catalepsy activity in rats; Dose administered perorally is 50 mg/kg; type: functional; conditions: route oral
Outline: (§3)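 Groups of eight Lilly Wistar rats (180–190 g) were dosed orally and checked at 0.5, 1, 1.5, 2, 3, 4 and 5 h. Front paws were placed on a 1.5-cm rod 7 cm above the table, and posture was timed up to 20 min. Release within 10 s counted as noncataleptic. Each rat was scored 0–5 by hold time. Maximum scores per animal were summed, giving a group maximum of 40.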

Rattus norvegicus [3] = assay: Compound was evaluated for its ability to block conditioned avoidance response (CAR) in rats; Dose administered perorally is 40 mg/kg; no significant block 0-25%; type: functional; conditions: route oral
Mus musculus [4] = assay: Hypothermia in mice after perorla administration; type: functional
Outline: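 Groups of three CFW mice were dosed orally. Rectal temperature was taken 15 min, 2.5 h and 5 h after dosing. Mean changes from each group's mean initial temperature were summed as a "temperature index". ED_min is the minimum dose (mg/kg) giving an index at least 5 lower than the control group.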

Rattus norvegicus [5] = assay: Compound was evaluated for its ability to block conditioned avoidance response (CAR) in rats; Dose administered perorally is 50 mg/kg; 31-50% block; type: functional; conditions: route oral
Rattus norvegicus [6] = assay: Compound was evaluated for its ability to block conditioned avoidance response (CAR) in rats; Dose administered perorally is 50 mg/kg; no significant block 0-25%; type: functional; conditions: route oral
Rattus norvegicus [7] = assay: compound was evaluated for its ability to produce catalepsy activity in rats; Dose administered perorally is 100 mg/kg; type: functional; conditions: route oral; outline: as §3
Mus musculus [8] = assay: as §1; type: toxicity, organism-based; conditions: in vivo, po; outline: as §2
Rattus norvegicus [9] = assay: compound was evaluated for its ability to produce catalepsy activity in rats; Dose administered perorally is 25 mg/kg; type: functional; conditions: route oral; outline: as §3
Rattus norvegicus [10] = assay: Compound was evaluated for its ability to block conditioned avoidance response (CAR) in rats; Dose administered perorally is 25 mg/kg; 76-99% block; type: functional; conditions: route oral
Rattus norvegicus [11] = assay: Compound was evaluated for its ability to block conditioned avoidance response (CAR) in rats; Dose administered perorally is 5 mg/kg; no significant block 0-25%; type: functional; conditions: route oral
Rattus norvegicus [12] = assay: compound was evaluated for its ability to produce catalepsy activity in rats; Dose administered perorally is 20 mg/kg; type: functional; conditions: route oral; outline: as §3
Rattus norvegicus [13] = assay: Compound was evaluated for its ability to block conditioned avoidance response (CAR) in rats; Dose administered perorally is 20 mg/kg; 26-30% block; type: functional; conditions: route oral
Rattus norvegicus [14] = assay: Compound was evaluated for its ability to block conditioned avoidance response (CAR) in rats; Dose administered perorally is 25 mg/kg; 31-50% block; type: functional; conditions: route oral
Rattus norvegicus [15] = assay: Compound was evaluated for its ability to produce catalepsy activity in rats; Dose administered perorally is 50 mg/kg; no significant effect (group score 0-3); type: functional; conditions: route oral; outline: as §3
Rattus norvegicus [16] = assay: Compound was evaluated for its ability to block conditioned avoidance response (CAR) in rats; Dose administered perorally is 50 mg/kg; 26-30% block; type: functional; conditions: route oral
Rattus norvegicus [17] = assay: Compound was evaluated for its ability to block conditioned avoidance response (CAR) in rats; Dose administered perorally is 25 mg/kg;n o significant block 0-25%; type: functional; conditions: route oral
Rattus norvegicus [18] = assay: Compound was evaluated for its ability to block conditioned avoidance response (CAR) in rats; Dose administered perorally is 20 mg/kg; 51-75% block; type: functional; conditions: route oral
Outline: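 Lilly Wistar rats (120–130 g) trained in a shuttle box to cross on a 5-s buzzer; failure to respond within 1 s of its end gave a mild shock. Only high responders used. Groups of five dosed orally 1 h 50 min before test; 10-min habituation, then 20-min session. Blockade = shocks received as % of stimuli presented.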

Rattus norvegicus [19] = assay: Compound was evaluated for its ability to block conditioned avoidance response (CAR) in rats; Dose administered perorally is 25 mg/kg; 51-75% block; type: functional; conditions: route oral
Rattus norvegicus [20] = species: Rattus norvegicus; assay: compound was evaluated for its ability to produce catalepsy activity in rats; type: functional; outline: as §3
Rattus norvegicus [21] = assay: Compound was evaluated for its ability to block conditioned avoidance response (CAR) in rats; Dose administered perorally is 12.5 mg/kg; 51-75% block; type: functional; conditions: route oral
Rattus norvegicus [22] = assay: Compound was evaluated for its ability to block conditioned avoidance response (CAR) in rats; Dose administered perorally is 40 mg/kg; 51-75% block; type: functional; conditions: route oral
Rattus norvegicus [23] = assay: Compound was evaluated for its ability to block conditioned avoidance response (CAR) in rats; Dose administered perorally is 50 mg/kg; 76-99% block; type: functional; conditions: route oral
Rattus norvegicus [24] = assay: Compound was evaluated for its ability to block conditioned avoidance response (CAR) in rats; Dose administered perorally is 10 mg/kg; no significant block 0-25%; type: functional; conditions: route oral
Rattus norvegicus [25] = assay: Compound was evaluated for its ability to block conditioned avoidance response (CAR) in rats; Dose administered perorally is 10; 51-75% block; type: functional
Rattus norvegicus [26] = assay: Compound was evaluated for its ability to block conditioned avoidance response (CAR) in rats; Dose administered perorally is 10 mg/kg; 51-75% block; type: functional; conditions: route oral
Rattus norvegicus [27] = species: Rattus norvegicus; assay: compound was evaluated for its ability to produce catalepsy activity in rats.; type: functional
Outline: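 Groups of eight Lilly Wistar rats (180–190 g) dosed orally, front paws placed on 1.5-cm rod 7 cm above table at 0.5, 1, 1.5, 2, 3, 4, 5 h. Time held recorded up to 20 min, scored 0–5 (<10 s = 0 up to >20 min = 5). Maximum score per animal summed; group maximum 40.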

Rattus norvegicus [28] = assay: Compound was evaluated for its ability to block conditioned avoidance response (CAR) in rats; Dose administered perorally is 1.25 mg/kg; 51-75% block; type: functional; conditions: route oral
Rattus norvegicus [29] = assay: Compound was evaluated for its ability to block conditioned avoidance response (CAR) in rats; Dose administered perorally is 50 mg/kg; 51-75% block; type: functional; conditions: route oral
Rattus norvegicus [30] = assay: compound was evaluated for its ability to produce catalepsy activity in rats; Dose administered perorally is 2.5 mg/kg; type: functional; conditions: route oral; outline: as §3
Rattus norvegicus [31] = assay: Compound was evaluated for its ability to block conditioned avoidance response (CAR) in rats; Dose administered perorally is 2.5 mg/kg; 31-50% block; type: functional; conditions: route oral

Compound	LD50 [1] [mg/kg]	EDmin (Mus musculus [4]) [mg/kg]	further results
OCCCN1CCN(C2=Nc3cc(F)ccc3Nc3ccsc32)CC1	> 400	200	Activity (Rattus norvegicus [2]): 0; Activity (Rattus norvegicus [3]): 0
Fc1ccc2c(c1)N=C(N1CCNCC1)c1sccc1N2	400	50	Activity (Rattus norvegicus [2]): 1; Activity (Rattus norvegicus [5]): 2
Cc1scc2c1Nc1ccccc1N=C2N1CCN(C)CC1	200	>100	Activity (Rattus norvegicus [6]): 0; Activity (Rattus norvegicus [7]): 0
c1ccc2c(c1)N=C(N1CCNCC1)c1cscc1N2	> 400	50	Activity (Rattus norvegicus [6]): 0; Activity (Rattus norvegicus [2]): 1
CN1CCN(C2=Nc3ccccc3Nc3cscc32)CC1	150	25	LD50 (Mus musculus [8]): 150 mg/kg; Activity (Rattus norvegicus [9]): 1; Activity (Rattus norvegicus [10]): 4
CN1CCN(C2=NC3=CSCC3=Nc3ccccc32)CC1	50	50	Activity (Rattus norvegicus [11]): 0
CN1CCN(C2=Nc3cc(F)ccc3Nc3cscc32)CC1	100	6.25	Activity (Rattus norvegicus [12]): 1; Activity (Rattus norvegicus [13]): 1
CSc1ccc2c(c1)N=C(N1CCN(C)CC1)c1cscc1N2	400	25	Activity (Rattus norvegicus [14]): 2
c1ccc2c(c1)N=C(N1CCNCC1)c1sccc1N2	400	50	Activity (Rattus norvegicus [15]): 0; Activity (Rattus norvegicus [16]): 1
Cc1scc2c1C(N1CCN(C)CC1)=Nc1ccccc1N2	> 400	50	Activity (Rattus norvegicus [17]): 0
Fc1ccc2c(c1)N=C(N1CCNCC1)c1cscc1N2	600	100	Activity (Rattus norvegicus [6]): 0; Activity (Rattus norvegicus [2]): 0
CN1CCN(C2=Nc3ccccc3N(C)c3cscc32)CC1	150	25	Activity (Rattus norvegicus [2]): 0; Activity (Rattus norvegicus [5]): 2
Fc1ccc2c(c1)N=C(N1CCN(Cc3ccccc3)CC1)c1sccc1N2	> 400	100	Activity (Rattus norvegicus [6]): 0
CN1CCN(C2=Nc3cc(F)ccc3Nc3ccsc32)CC1	> 25	12.5	Activity (Rattus norvegicus [18]): 3; Activity (Rattus norvegicus [12]): 2
O=CN1CCN(C2=Nc3ccccc3N(C=O)c3cscc32)CC1	400	200	Activity (Rattus norvegicus [6]): 0
Clc1cc2c(cc1Cl)Nc1cscc1C(N1CCNCC1)=N2	> 800	200	Activity (Rattus norvegicus [6]): 0; Activity (Rattus norvegicus [2]): 0
Clc1ccc2c(c1)N=C(N1CCNCC1)c1cscc1N2	> 400	25	Activity (Rattus norvegicus [6]): 0; Activity (Rattus norvegicus [2]): 0
CCOC(=O)N1CCN(C2=Nc3cc(F)ccc3Nc3ccsc32)CC1	> 800	>800	Activity (Rattus norvegicus [16]): 1
COc1ccc2c(c1)N=C(N1CCN(C)CC1)c1cscc1N2	200	50	Activity (Rattus norvegicus [2]): 1; Activity (Rattus norvegicus [16]): 1

Compound	LD50 [1] [mg/kg]	EDmin (Mus musculus [4]) [mg/kg]	further results
CN1CCN(C2=Nc3ccc(C(F)(F)F)cc3Nc3cscc32)CC1	600	100	Activity (Rattus norvegicus [6]): 0; Activity (Rattus norvegicus [2]): 0
CN1CCN(C2=Nc3ccccc3Nc3ccsc32)CC1	100	25	Activity (Rattus norvegicus [19]): 3; Activity (Rattus norvegicus [9]): 2
CN1CCN(C2=Nc3cc(Cl)ccc3Nc3ccsc32)CC1	50	6.25	Activity (Rattus norvegicus [20]): 2; Activity (Rattus norvegicus [21]): 3
CN1CCN(C2=Nc3cc(C(F)(F)F)ccc3Nc3cscc32)CC1	> 200	50	Activity (Rattus norvegicus [22]): 3
OCCN1CCN(C2=Nc3cc(F)ccc3Nc3ccsc32)CC1	> 400	25	Activity (Rattus norvegicus [2]): 0; Activity (Rattus norvegicus [5]): 2
c1ccc(CN2CCN(C3=Nc4ccccc4Nc4ccsc43)CC2)cc1	> 400	200	Activity (Rattus norvegicus [6]): 0
CN1CCN(C2=Nc3cc(Cl)c(Cl)cc3Nc3cscc32)CC1	400	25	Activity (Rattus norvegicus [23]): 4; Activity (Rattus norvegicus [20]): 1
OCCCN1CCN(C2=Nc3ccccc3Nc3cscc32)CC1	> 400	>400	Activity (Rattus norvegicus [16]): 1
Cc1cc2c(s1)C(N1CCN(C)CC1)=Nc1cc(F)ccc1N2	150	12.5	Activity (Rattus norvegicus [24]): 0
c1ccc(CN2CCN(C3=Nc4ccccc4Nc4cscc43)CC2)cc1	800	800	Activity (Rattus norvegicus [6]): 0
CN1CCN(c2cccc3c2N=C2SC=CC2N=C3)CC1 (configuration not stated)	> 50	>50	–
CN1CCN(C2=Nc3cc(Cl)ccc3Nc3cscc32)CC1	75	3	Activity (Rattus norvegicus [25]): 3; Activity (Rattus norvegicus [20]): 1
CN(C)CCCN1c2ccccc2Sc2ccc(Cl)cc21 [CHLORPROMAZINE]	–	6.25	Activity (Rattus norvegicus [26]): 3; Activity (Rattus norvegicus [20]): 1
CN1CCN(C2=Nc3cc(Cl)ccc3Nc3ccccc32)CC1 [CLOZAPINE]	–	50	Activity (Rattus norvegicus [27]): 2; Activity (Rattus norvegicus [18]): 3
OCCN1CCN(CC/C=C2\c3ccccc3Sc3ccc(C(F)(F)F)cc32)CC1 [E-FLUPENTIXOL]	> 400	>400	Activity (Rattus norvegicus [2]): 0; Activity (Rattus norvegicus [16]): 1
O=C(CCCN1CCC(O)(c2ccc(Cl)cc2)CC1)c1ccc(F)cc1 [HALOPERIDOL]	> 100	3	Activity (Rattus norvegicus [28]): 3; Activity (Rattus norvegicus [20]): 3
CSc1ccc2c(c1)N(CCC1CCCCN1C)c1ccccc1S2 (configuration not stated) [THIORIDAZINE]	–	25	Activity (Rattus norvegicus [9]): 1; Activity (Rattus norvegicus [29]): 3
OCCN1CCN(CC/C=C2/c3ccccc3Sc3ccc(C(F)(F)F)cc32)CC1 [Z-FLUPENTIXOL]	–	3	Activity (Rattus norvegicus [30]): 4; Activity (Rattus norvegicus [31]): 2
